# Only some compounds are listed: those with a hit (about 3.1% of all), similar ones and a draw of the others.
# KCNQ1 act = potentiates or activates the human KCNQ1 potassium channel | P51787 | CHO-K1 KCNQ1, thallium flux FluxOR fluorescence; active compounds read high | B-score at 10 µM | actives 0.35% (n = 310,000);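 active = fluorescence ratio B-score, a plate-corrected score, at least three library SD, with initial intensity B-score within 5 SD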
#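 assay system = CHO-K1 cells stably expressing KCNQ1 | medium = assay buffer, equal DMSO in all wells | timing = 37 °C overnight plating, 90-min dark dye load, 20-min compound pretreatment | measured by = kinetic FluxOR thallium fluorescence, 10-s 1-Hz baseline, 110-s post-stimulus read | measure = fluorescence change relative to baseline, converted to B score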
# KCNK9 block = blocks the human KCNK9 two-pore domain potassium channel; Q9NPC2; HEK293 KCNK9, FluxOR thallium flux fluorescence; active compounds read low; B-score at 10 µM; actives 1.2% (n = 310,000); AID 488922;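 active = ratio B-score over 3 SD below the library mean, with starting fluorescence within 5 SD of its mean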;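 note: negative B-score means less thallium flux so channel inhibition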
# hERG protect = hERG (human) protection from proarrhythmic block; activation (rescue from dofetilide block), less the hit threshold, % at 10 µM; Q12809; CHO-hERG, FluxOR thallium flux, dofetilide IC70 present; actives 0.51% (n = 310,000);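 active = activation above the mean of controls blocked by dofetilide plus 5 SD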;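 note: thallium influx through hERG after potassium depolarization seen as dye fluorescence rise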
# KCNK3 inh = human KCNK3 channel inhibition, primary screen | O14649 | CHO-KCNK3 thallium flux, FluxOR fluorescence; active compounds read low | B-score at 10 µM | actives 0.84% (n = 340,000) | AID 602410;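 active = B-score under library mean minus 4 SD, starting fluorescence ratio at most library mean plus 5 SD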;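 note: more negative B-score means stronger inhibition of thallium flux through KCNK3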
# KCNQ1 inh = inhibitors of human KCNQ1 potassium channel | P51787 | CHO-K1 KCNQ1, FluxOR thallium flux fluorescence; active compounds read high | B-score at 10 µM | actives 1.3% (n = 310,000) | AID 2642;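 active = compounds whose thallium flux B-score, printed positive for inhibition, exceeds three library SD while starting fluorescence stays within three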;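 note: channel opened by potassium depolarization with thallium stimulus after 20 min compound exposure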
# KCNK9 inh conf = human KCNK9 inhibitor confirmation | shares compounds with KCNK9 block | HEK293 KCNK9 cells, FluxOR thallium flux fluorescence | inhibition, % at 10 µM | actives 43% (n = 4,900);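 active = thallium signal inhibited by more than 5 SD of the compound-free buffer control wells, on both duplicate plates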;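 note: 0% = assay buffer control wells without compound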
# Kir21 sel = selectivity of KCNK9 modulators against mouse Kir2.1; inhibition, % at 10 µM; AID 492993; actives 4% (n = 4,900); Kir2.1 cells, FluxOR thallium flux fluorescence; shares compounds with KCNK9 block;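 active = thallium signal drop more than 5 SD beyond the mean of the no-compound control wells, seen in both duplicate plates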;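 note: signal is fluorescence rise after thallium addition divided by baseline fluorescence; plate controls were assay buffer only for no effect and full block by chlorpromazine control for full effect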
# Target sequence (P35561 whole entry, looked up): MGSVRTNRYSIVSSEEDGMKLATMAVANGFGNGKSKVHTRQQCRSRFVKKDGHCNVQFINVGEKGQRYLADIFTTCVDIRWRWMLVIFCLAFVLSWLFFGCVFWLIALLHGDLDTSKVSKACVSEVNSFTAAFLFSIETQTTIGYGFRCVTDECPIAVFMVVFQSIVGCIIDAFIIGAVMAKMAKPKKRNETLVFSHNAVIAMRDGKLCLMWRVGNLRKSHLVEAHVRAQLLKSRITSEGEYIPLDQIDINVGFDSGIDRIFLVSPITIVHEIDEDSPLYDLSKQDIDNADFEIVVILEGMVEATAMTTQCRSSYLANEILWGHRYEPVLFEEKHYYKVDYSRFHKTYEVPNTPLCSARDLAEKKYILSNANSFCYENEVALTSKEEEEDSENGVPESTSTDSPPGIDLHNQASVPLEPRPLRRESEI
# KCNK9 uninduced = non-induced cell nonspecific activity of KCNK9 modulators. actives 40% (n = 4,900). non-induced KCNK9-HEK293, FluxOR thallium flux. shares compounds with KCNK9 block. AID 492997. inhibition, % at 10 µM;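 active = thallium signal drop beyond 5 SD of the untreated control mean, on both duplicate plates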;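 note: plate controls were buffer only IC0 wells for no effect and SID17386958 at its maximal inhibitory level for full effect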
# KCNK3 confirm = confirmation of human KCNK3 two-pore domain potassium channel inhibitors; shares compounds with KCNK3 inh; CHO-KCNK3 thallium flux, FluxOR fluorescence; 0% buffer, 100% carvedilol maximal block; ratio percent of control, % at 10 µM; actives 99% (n = 2,400); AID 651638;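 active = ratio percent of control, averaged over triplicates, above buffer control mean plus 5 SD, cut at about 64% in these data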;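 note: ratio is the fluorescence rise from min to max over baseline after thallium stimulus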
# KCNK3 uninduced = counter-screen for KCNK3 inhibitors: effect in non-induced cells. thallium flux ratio (lower = more inhibition) at 10 µM. shares compounds with KCNK3 inh. actives 40% (n = 2,400). non-induced KCNK3 parental cells, FluxOR thallium flux; active compounds read low;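 active = thallium flux ratio, averaged over three wells, more than 5 SD below the buffer control mean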;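 note: host cells are CHO cells without KCNK3 induction; ratio is peak minus trough fluorescence over baseline then normalized to buffer controls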
# * = called active by the depositor; i = inactive; / = no result given.
SMILES,KCNQ1 act,KCNK9 block,hERG protect,KCNK3 inh,KCNQ1 inh,KCNK9 inh conf,Kir21 sel,KCNK9 uninduced,KCNK3 confirm,KCNK3 uninduced
N#Cc1ccc(NC(=O)CCNC(=O)c2ccco2)cc1Cl,i,i,-10,-10*,i,/,/,/,95*,0.15*
O=c1c([N+](=O)[O-])cn(O)cc1[N+](=O)[O-],/,/,/,i,/,/,/,/,/,/
Cc1ccsc1C(=O)C1CCCN(Cc2cc3ccccc3o2)C1 (centres undefined),i,i,-12,i,i,i,i,i,/,/
O=C(Nc1ccc2ccccc2c1)c1nn(C23CC4CC(CC(C4)C2)C3)cc1Br,i,i,-12,i,i,i,i,i,/,/
Oc1ccccc1/C=N/NP(=S)(c1ccccc1)c1ccccc1,i,-13*,-14,-15*,12*,42%*,i,35%*,109*,0.15*
COc1ccccc1OCCCn1cc(C(=O)C2CC2)c2ccccc21,i,i,-14,-8.8*,i,/,/,/,111*,i
CN1C(=O)C(=Cc2c(OCc3cnc(Cl)s3)ccc3ccccc23)C(=O)N(C)C1=O,i,-15*,-25,-9*,i,70%*,i,27%*,101*,i
NC(N)=N/N=C/c1cn(-c2ccccc2)nc1-c1cccs1,i,-9.2*,-30,-12*,9*,54%*,50%*,i,101*,i
Cc1cc(C)c2c(ccc3cccc[n+]32)c1,i,i,-14,i,i,/,/,/,/,/
Cc1ccc(CN2CCCC(C(=O)c3sccc3C)C2)o1 (centres undefined),i,i,-14,i,i,i,i,i,/,/
CCN(CC)c1ccc(/C=C/[N+](=O)[O-])cc1,i,i,-45,-14*,6*,/,/,/,133*,0.09*
CC1=CC2OC3CC4OC(=O)C=CC=CC(=O)OCCC(C)C(O)C(=O)OCC2(CC1O)C4(C)C31CO1 (centres undefined),/,/,/,i,/,/,/,/,/,/
O=P(Nc1cccc(F)c1)(Oc1ccccc1F)Oc1ccccc1F,i,-11*,-34,-12*,i,48%*,i,31%*,87*,0.13*
Cc1c(C(=O)c2cccc3ccccc23)c2cccc3c2n1[C@H](CN1CCOCC1)CO3,i,i,-3,-11*,i,/,/,/,80*,0.16*
O=C(c1ccc(Cl)cc1)C1CCCN(Cc2ccc3nonc3c2)C1 (centres undefined),i,-8.1*,-13,-9.2*,i,58%*,i,i,95*,i
CCN(CC)c1ccc(CC2C(=O)N(C)C(=O)N(C)C2=O)cc1,i,i,-10,i,i,i,i,i,/,/
CCCCNC(C)Cc1ccccc1 (centres undefined),/,/,/,i,/,/,/,/,/,/
Cc1ccccc1NC(=O)c1cc(-c2ccccc2)n(CCCN2CCOCC2)c1C,i,i,-8,i,i,/,/,/,/,/
CCc1ccc(N2C(=O)NC(=O)/C(=C/c3cccn3CCOc3ccc(C(C)CC)cc3)C2=O)cc1 (centres undefined),i,i,-2,i,i,i,i,i,/,/

# Assay outcomes (PubChem BioAssay)
